Activity data for 2 compounds are collected here from ChEMBL document CHEMBL5030505, “Assessment of NR4A Ligands That Directly Bind and Modulate the Orphan Nuclear Receptor Nurr1” (J Med Chem, 2020).

The source made the active and inactive calls. No cut-off for these calls is given here.

Common to all, as to assay type: cell-based
Series [1] has as its system PC-12. The experiment in a line: Modulation of Gal4-fused VP16 expressed in PC12 cells co-transfected with UAS repoter gene assessed as decrease in luciferase activity at 1.56 to 6.25 uM incubated for 18 hrs by luciferase reporter gene assay. The following applies: Human alphaherpesvirus 2, filed as modulator, dose 1.56-6.25 µM. An outline of the steps:
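Constitutive control: cells transfected (Lipofectamine 2000) with Gal4-VP16 expression plasmid (2 μg) plus 5xUAS-luciferase reporter (2 μg), 18 h; replated 10,000 cells/well, 4 h; ligand or vehicle in quadruplicate for 18 h; luciferase read by Britelite Plus; signal as fold change over vehicle-treated cells. Mean ± s.e.m. (n=4); one-way ANOVA versus vehicle.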
On the technique in general: In a reporter assay the amount or activity of a reporter protein is the signal.

Series [2] deals with Nuclear receptor subfamily 4 group A member 2 (Homo sapiens) (UniProt P43354). As to the kind of experiment: Modulation of full length human Nurr1 expressed in SKNBE(2) cells co-transfected with RXRalpha and luciferase reporter plasmid harboring NBRE response element assessed as decrease in luciferase activity at 1.56 to 6.25 uM incubated for 18 by luciferase reporter gene assay. The note with it: SKNBE2, filed as modulator, dose 1.56-6.25 µM, time 18.0 hrs.

Series [3] shares this target. As to the kind of experiment: Modulation of full length human Nurr1 expressed in SKNBE(2) cells co-transfected with RXRalpha and luciferase reporter plasmid harboring NBRE response element assessed as increase in luciferase activity at 1.56 to 6.25 uM incubated for 18 by luciferase reporter gene assay. The note with it: SKNBE2, filed as modulator, dose 1.56-6.25 µM, time 18.0 hrs.

Series [4] has the same target. As to the kind of experiment: Modulation of full length human Nurr1 expressed in PC12 cells co-transfected with RXRalpha and luciferase reporter plasmid harboring NBRE response element assessed as decrease in luciferase activity at 1.56 to 6.25 uM incubated for 18 by luciferase reporter gene assay. The following applies: PC-12, filed as modulator, dose 1.56-6.25 µM, time 18.0 hrs.

For series [5] the target is unchanged. The experiment in a line: Modulation of full length human Nurr1 expressed in PC12 cells co-transfected with RXRalpha and luciferase reporter plasmid harboring NBRE response element assessed as increase in luciferase activity at 1.56 to 6.25 uM incubated for 18 by luciferase reporter gene assay. The following applies: PC-12, filed as modulator, dose 1.56-6.25 µM, time 18.0 hrs.

Series [6] shares this target. The experiment in a line: Modulation of full length human Nurr1 expressed in HEK293T cells co-transfected with RXRalpha and luciferase reporter plasmid harboring NBRE response element assessed as increase in luciferase activity at 1.56 to 6.25 uM incubated for 18 by luciferase reporter gene assay. The note with it: filed as modulator, dose 1.56-6.25 µM, time 18.0 hrs.

Series [7] shares this target. The experiment in a line: Modulation of full length human Nurr1 expressed in SKNBE(2) cells co-transfected with luciferase reporter plasmid harboring NurRE response element assessed as decrease in luciferase activity at 1.56 to 6.25 uM incubated for 18 by luciferase reporter gene assay. The note with it: SKNBE2, filed as modulator, dose 1.56-6.25 µM, time 18.0 hrs. The essentials: (§1)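 Cells transfected (Lipofectamine 2000, 18 h) with full-length Nurr1 expression plasmid (2 μg) and 3xNBRE- or 3xNurRE-luciferase reporter (6 μg), no internal control normalisation; replated 10,000 cells/well, 4 h; ligand or vehicle in quadruplicate for 18 h; Britelite Plus luminescence as fold change over vehicle. Mean ± s.e.m. (n=4); one-way ANOVA versus vehicle.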

For series [8] the target is unchanged. As to the kind of experiment: Modulation of full length human Nurr1 expressed in SKNBE(2) cells co-transfected with luciferase reporter plasmid harboring NurRE response element assessed as increase in luciferase activity at 1.56 to 6.25 uM incubated for 18 by luciferase reporter gene assay. The note with it: SKNBE2, filed as modulator, dose 1.56-6.25 µM, time 18.0 hrs. An outline of the steps: as §1

For series [9] the target is unchanged. The experiment in a line: Modulation of full length human Nurr1 expressed in PC12 cells co-transfected with luciferase reporter plasmid harboring NurRE response element assessed as decrease in luciferase activity at 1.56 to 6.25 uM incubated for 18 by luciferase reporter gene assay. The note with it: PC-12, filed as modulator, dose 1.56-6.25 µM, time 18.0 hrs. The essentials: as §1

For series [10] the target is unchanged. The experiment in a line: Modulation of full length human Nurr1 expressed in PC12 cells co-transfected with luciferase reporter plasmid harboring NBRE response element assessed as decrease in luciferase activity at 1.56 to 6.25 uM incubated for 18 by luciferase reporter gene assay. The note with it: PC-12, filed as modulator, dose 1.56-6.25 µM, time 18.0 hrs. The essentials:
as §1

Series [11] has the same target. As to the kind of experiment: Modulation of full length human Nurr1 expressed in HEK293T cells co-transfected with luciferase reporter plasmid harboring NBRE response element assessed as increase in luciferase activity at 1.56 to 6.25 uM incubated for 18 by luciferase reporter gene assay. The note with it: filed as modulator, dose 1.56-6.25 µM, time 18.0 hrs. The essentials:
as §1

Series [12] relates to PC-12. The experiment in a line: Cytotoxicity against rat PC-12 cells assessed as reduction in cell viability at 5 to 100 uM incubated for 18 hrs by Cell titer-glo assay. The following applies: pc-12, 18 h, dose 5-100 µM. The essentials:
(§2)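 Cells seeded at 1.5 million per 10-cm dish. Next day they were replated at 10,000 cells/well and rested 4 h. Ligand or vehicle (water, ethanol or DMSO, by ligand) was added in dose-response format in quadruplicate. After 18 h, viability was read by CellTiter-Glo luminescence. Data are mean ± s.e.m., generally representative of 2 independent experiments. One-way ANOVA versus vehicle.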
(In ATP-based viability assays light output follows the ATP content of the culture.)

Another series deals with HEK-293T. The experiment in a line: Cytotoxicity against human HEK293T cells assessed as reduction in cell viability at 5 to 100 uM incubated for 18 hrs by Cell titer-glo assay. The note with it: dose 5-100 µM. The essentials: as §2
A further series has as its system SKNBE2. As to the kind of experiment: Modulation of Gal4-fused VP16 expressed in SKNBE2 cells co-transfected with UAS repoter gene assessed as decrease in luciferase activity at 5 to 100 uM incubated for 18 hrs by luciferase reporter gene assay. The note with it: Human alphaherpesvirus 2, filed as modulator, dose 5-100 µM. The essentials: (§3)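 Cells in 10-cm dishes were transfected with Gal4-VP16 expression plasmid (2 μg) plus 5xUAS-luciferase reporter (2 μg) for 18 h. They were replated at 10,000 cells/well for 4 h, then given ligand or vehicle (water, ethanol or DMSO) in quadruplicate for 18 h. Luciferase was read with Britelite Plus. Fold change is versus vehicle-treated cells, with one-way ANOVA versus vehicle.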

The subject of series [13] is PC-12. The experiment in a line: Modulation of Gal4-fused VP16 expressed in PC12 cells co-transfected with UAS repoter gene assessed as decrease in luciferase activity at 5 to 100 uM incubated for 18 hrs by luciferase reporter gene assay. The note with it: Human alphaherpesvirus 2, filed as modulator, dose 5-100 µM. The essentials: as §3
For a further series, the system named is HEK293T. As to the kind of experiment: Modulation of Gal4-fused VP16 expressed in HEK293T cells co-transfected with UAS repoter gene assessed as decrease in luciferase activity at 5 to 100 uM incubated for 18 hrs by luciferase reporter gene assay. The note with it: Human alphaherpesvirus 2, filed as modulator, dose 5-100 µM. The essentials: as §3

Sequence of Nuclear receptor subfamily 4 group A member 2 (Homo sapiens) (P43354 whole entry): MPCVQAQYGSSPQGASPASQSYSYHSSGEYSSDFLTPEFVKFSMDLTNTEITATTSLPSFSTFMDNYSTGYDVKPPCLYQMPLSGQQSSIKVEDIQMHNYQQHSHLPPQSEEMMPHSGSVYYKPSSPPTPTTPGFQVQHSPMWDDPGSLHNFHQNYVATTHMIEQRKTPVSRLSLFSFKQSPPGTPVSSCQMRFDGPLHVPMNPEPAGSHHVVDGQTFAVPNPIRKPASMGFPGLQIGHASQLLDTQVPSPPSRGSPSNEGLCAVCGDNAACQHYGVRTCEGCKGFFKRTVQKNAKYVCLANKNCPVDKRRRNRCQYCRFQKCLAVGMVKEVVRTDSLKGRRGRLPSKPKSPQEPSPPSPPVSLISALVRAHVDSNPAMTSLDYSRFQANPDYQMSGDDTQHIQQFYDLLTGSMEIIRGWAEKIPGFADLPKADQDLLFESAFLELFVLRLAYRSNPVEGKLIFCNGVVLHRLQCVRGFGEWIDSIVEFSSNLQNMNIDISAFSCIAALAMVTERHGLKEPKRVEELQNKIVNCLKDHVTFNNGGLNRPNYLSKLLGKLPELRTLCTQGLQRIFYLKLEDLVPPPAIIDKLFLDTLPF

`CC1=C(O)C(=O)C=C2C1=CC=C1[C@@]2(C)CC[C@@]2(C)[C@@H]3C[C@](C)(C(=O)O)CC[C@]3(C)CC[C@]12C` [CELASTROL]: the outcome (in the series with PC-12 [1]; in [2]; in series [3]; in series [4]; in [5]; in series [6]) was Active. Also, the outcome in series [7], in series [8], in series [9], in [10] and in series [11] was Active.

In the case of `CCCCCCCC(=O)c1c(O)cc(O)cc1CC(=O)OCC` [CYTOSPORONE B], the Activity entry in the series with PC-12 [12] and in the series on HEK-293T was “Toxic” in each case. Besides, the result with SKNBE2, in the series on PC-12 [13] and in the series on HEK293T was Active.
